ChEMBL document CHEMBL1129493 (J Med Chem, 1996)
In brackets after ≈: the same amount, converted by molar mass.

Assays:
Candida albicans = experiment: Minimum inhibitory concentration evaluated against Candida albicans; assay type: functional
Dihydrofolate reductase [1] = biological target: T1, Dihydrofolate reductase (Candida albicans, UniProt P22906); experiment: Inhibition of Dihydrofolate reductase enzyme from Candida albicans
T1 sequence (P22906 whole entry): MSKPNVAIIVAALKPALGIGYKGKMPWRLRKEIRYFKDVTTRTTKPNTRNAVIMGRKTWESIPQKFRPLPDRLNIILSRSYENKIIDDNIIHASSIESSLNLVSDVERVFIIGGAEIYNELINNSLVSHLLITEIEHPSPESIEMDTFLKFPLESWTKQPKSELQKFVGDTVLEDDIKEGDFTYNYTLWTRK

Dihydrofolate reductase [2] = biological target: T2, Dihydrofolate reductase (Homo sapiens, UniProt P00374); experiment: Inhibition of human recombinant Dihydrofolate reductase enzyme
T2 sequence (P00374 whole entry): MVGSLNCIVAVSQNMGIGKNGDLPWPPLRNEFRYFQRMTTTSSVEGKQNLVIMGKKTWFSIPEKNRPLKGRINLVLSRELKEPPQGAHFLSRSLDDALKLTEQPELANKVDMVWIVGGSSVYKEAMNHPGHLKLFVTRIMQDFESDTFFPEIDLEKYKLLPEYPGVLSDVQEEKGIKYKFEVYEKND

HCT-8 = experiment: Activity was evaluated against HCT-8 tumor cells; assay type: functional, cell-based; details: Homo sapiens
Summary of the method: (§1)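 Cytotoxicity was read by MTT dye reduction for suspension cultures or sulforhodamine B for monolayer cultures. For reversal of multidrug resistance, reserpine was added as reversing agent ([…] as printed).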

KB [3] = experiment: Cytotoxic activity was evaluated against KBV-1 cells in presence of reserpine; assay type: functional, Homo sapiens; summary of the method: as §1
KB [4] = experiment: Cytotoxic activity was evaluated against KBV-1 cells; assay type: functional, Homo sapiens; summary of the method: as §1
MCF7 [5] = experiment: Cytotoxic activity was evaluated against MCF-7 cells; assay type: functional, Homo sapiens; summary of the method: as §1
MCF7 [6] = experiment: Cytotoxic activity was evaluated against MCF-7/ADR cells; assay type: functional, Homo sapiens; summary of the method: as §1
MCF7 [7] = experiment: Cytotoxic activity was evaluated against MCF-7/ADR+Reserpine cells; assay type: functional, Homo sapiens; summary of the method: as §1
KB 3-1 = experiment: Cytotoxic activity was evaluated against KB3-1 cells; assay type: functional, Homo sapiens; summary of the method: as §1
P388 [8] = experiment: Cytotoxic activity was evaluated against P388D1/ADR cells; assay type: functional, Mus musculus; summary of the method: as §1
P388 [9] = experiment: Cytotoxic Activity was evaluated against P388D1 cells; assay type: functional, Mus musculus; summary of the method: as §1
P388 [10] = experiment: Cytotoxic activity was evaluated against P388/ADR + reserpine cells; assay type: functional, Mus musculus; summary of the method: as §1
Mus musculus [11] = organism: Mus musculus; experiment: Effect on Pneumocystis carinii pneumonia in SCID mice; assay type: functional
Summary of the method: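 SCID mice (10-11/group) were dosed prophylactically once daily from day 1 postinfection, 42 doses. Test drug in D5W was given ip, then leucovorin 12 mg/kg sc 30 min later. Trimethoprim 50 mg/kg plus sulfamethoxazole 250 mg/kg was given orally, and controls received D5W ip and sc. Lung impression smears were taken 24 h after the last dose and stained by immunofluorescence. Infection was scored 0-4 semilogarithmically, reported as mean ± SEM and as infected/total mice.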

Mus musculus [12] = organism: Mus musculus; experiment: Number of mice infected to tat of total number of mice ([…]/[…]); assay type: functional, organism-based
Mus musculus [13] = organism: Mus musculus; experiment: Effect on Candida albicans nephritis and Meningitis in Immunosuppressed Mice brain; assay type: functional
Summary of the method: (§2)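 Immunosuppressed CD-1 female mice (10/group) given cyclophosphamide ip, 160 and 40 mg/kg on days -4 and -1; C. albicans 5 × 10^4 cfu/mouse iv via lateral tail vein. Sc dosing of 20 or 50 mg/kg in sesame oil at 3, 7, 24, 30 h post-inoculation; sulfamethoxazole 200 mg/kg ip in D5W given 1 h before each dose. Kidney and brain cultured at 48 h; log cfu/g tissue.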

Mus musculus [14] = organism: Mus musculus; experiment: Effect on Candida albicans nephritis and Meningitis in Immunosuppressed Mice kidney; assay type: functional; summary of the method: as §2
A549 = experiment: Cytotoxic activity evaluated against A549 tumor cells; details: Homo sapiens
[15] = Relative concentration of compound in brain compared to concentration in plasma (0.4 ug/mL) at the time of tissue collection from mice; relative concentration; assay type: ADME, organism-based; details: mouse, read-out: Activity
[16] = Cytotoxic activity was evaluated against Daoy tumor cells; assay type: functional, cell-based; details: Homo sapiens; summary of the method: as §1
[17] = Cytotoxic activity was evaluated against L tumor cells; assay type: functional, cell-based; details: Mus musculus; summary of the method: as §1
Mus musculus [18] = experiment: Effect on life span of mice with intracranially implanted P388 Leukemic cells; assay type: functional
Summary of the method: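 CDF-1 female mice (18–20 g, 5 or 8/group); P388 leukemia, maintained by in vivo serial passage, implanted intracranially at 1 × 10^5 cells. Treatment started 24 h later; test agents suspended in 0.5% carboxymethyl cellulose plus 1% Tween 80, given sc or ip qd × 10. Read-out was percent increase in life span versus controls.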

Mus musculus [19] = experiment: Effect on life span of mice with intraperitoneally implanted P388 Leukemic cells; assay type: functional
Summary of the method: (§3)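 CDF-1 female mice (18–20 g, 5 or 8/group); P388 or P388/ADR cells implanted ip at 1 × 10^6 cells. Dosing began 24 h later; agents suspended in 0.5% carboxymethyl cellulose plus 1% Tween 80, given sc or ip qd × 10. Read-out was percent increase in life span.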

P388 [20] = experiment: Cytotoxic activity was evaluated against P388D1 tumor cells; assay type: functional, cell-based; details: Mus musculus; summary of the method: as §1
U-87 MG = experiment: Cytotoxic activity was evaluated against U87MG tumor cells; assay type: functional, cell-based, U-87MG ATCC; details: Homo sapiens; summary of the method: as §1
MCF7 [21] = experiment: Cytotoxic Activity was evaluated against MCF-7 cells; assay type: functional, Homo sapiens; summary of the method: as §1
Mus musculus [22] = experiment: Effect on life span of mice with intraperitoneally implanted P388/ADR Leukemic cells; assay type: functional; summary of the method: as §3

| SMILES | MIC (Candida albicans) [µg/mL] | Ki (Dihydrofolate reductase [1]) [pM] | Ki (Dihydrofolate reductase [2]) [pM] | IC50 (HCT-8) [pM] | other results |
| --- | --- | --- | --- | --- | --- |
| CCCc1cc2c3c(N)nc(N)nc3ccc2n1C(CC)CC | > 0.1 | < 110 | 0.4 | 4400 | – |
| CC(C)(C)c1cc2c(ccc3nc(N)nc(N)c32)[nH]1 | 0.05 (≈ 0.196 µM) | 120 | < 2 | 3300 | – |
| CC[C@]1(O)C[C@@H]2CN(CCc3c([nH]c4ccccc34)[C@@](C(=O)OC)(c3cc4c(cc3OC)N(C)[C@H]3[C@@](O)(C(=O)OC)[C@H](OC(C)=O)[C@]5(CC)C=CCN6CC[C@]43[C@@H]65)C2)C1 [VINBLASTINE] | – | – | – | – | Relative IC50 (KB [3]): 1.3; Relative IC50 (KB [4]): 2000; Relative IC50 (MCF7 [5]): 1; Relative IC50 (MCF7 [6]): 17500; Relative IC50 (MCF7 [7]): 0.5; Relative IC50 (KB 3-1): 1; Relative IC50 (P388 [8]): 19000 pM; Relative IC50 (P388 [9]): 1; Relative IC50 (P388 [10]): 200 pM |
| Nc1nc(=O)c2c([nH]1)NCC(CNc1ccc(C(=O)N[C@@H](CCC(=O)O)C(=O)O)cc1)N2C=O (stereo partly specified) [LEUCOVORIN] | – | – | – | – | Infection score (Mus musculus [11]): 3; No. of mice infected /total (Mus musculus [12]): Number of mice infected to tat of total number of mice ([…]/[…]) |
| CCc1cc2c3c(N)nc(N)nc3ccc2n1C(C)(C)C | > 0.1 | – | – | 1300 | – |
| CCc1cc2c3c(N)nc(N)nc3ccc2n1C(C)CC (stereo unspecified) | 0.1 (≈ 0.353 µM) | < 50 | 0.1 | 820 | – |
| CCCCc1cc2c3c(N)nc(N)nc3ccc2n1C(C)(C)C | > 0.1 | 380 | – | 52000 | – |
| Cc1cc(NS(=O)(=O)c2ccc(N)cc2)no1 [SULFAMETHOXAZOLE] | – | – | – | – | Log cfu/g of tissue (Mus musculus [13]): 4.7; Log cfu/g of tissue (Mus musculus [14]): 7.3 |
| CCC(CC)n1ccc2c3c(N)nc(N)nc3ccc21 | 0.001 (≈ 0.00371 µM) | 220 | 4.5 | 6000 | IC50 (A549): 10000 pM; Kp [15]: 10; IC50 [16]: 80000 pM; IC50 [17]: 2200 pM; Increase in life-span (Mus musculus [18]): 55%; Increase in life-span (Mus musculus [19]): 80%; Log cfu/g of tissue (Mus musculus [14]): 6; IC50 (P388 [20]): 4500 pM; IC50 (U-87 MG): 8000 pM |
| CCC(C)(C)n1c(C)cc2c3c(N)nc(N)nc3ccc21 | 0.025 (≈ 0.0882 µM) | 7.1 | 0.4 | 2100 | – |
| CCc1cc2c3c(N)nc(N)nc3ccc2n1C(CC)CC | 0.1 (≈ 0.336 µM) | < 60 | 0.2 | 570 | – |
| CCCc1cc2c3c(N)nc(N)nc3ccc2n1CC | 0.1 (≈ 0.371 µM) | 650 | 24 | 3100 | – |
| COc1cccc2c1C(=O)c1c(O)c3c(c(O)c1C2=O)C[C@@](O)(C(=O)CO)C[C@@H]3O[C@H]1C[C@H](N)[C@H](O)[C@H](C)O1 [DOXORUBICIN] | – | – | – | – | Relative IC50 (KB [3]): 1.6; Relative IC50 (KB [4]): 61; Relative IC50 (MCF7 [6]): 200; Relative IC50 (MCF7 [7]): 1.5; Relative IC50 (MCF7 [21]): 1; Relative IC50 (KB 3-1): 1; Increase in life-span (Mus musculus [19]): 130%; Increase in life-span (Mus musculus [22]): 30%; Relative IC50 (P388 [8]): 28000 pM; Relative IC50 (P388 [9]): 1; Relative IC50 (P388 [10]): 3700 pM |
